These results are taken from ChEMBL document CHEMBL1125515, “DNA-directed alkylating agents. 5. Acridinecarboxamide derivatives of (1,2-diaminoethane)dichloroplatinum(II)” (J Med Chem, 1992).

Where only a bound is given, the exact number is not on record here.

Assay [1] concerns Mus musculus. Briefly: Compound was treated in vivo for percent increase in life span of treated animals (optimal dose 5.5 mg/kg, ip) compared with P338/W bearing control animals. The format is functional, organism-based. Set-up: dose 5.5 mg/kg. Particulars: at 5.5 mg/kg.
For assay [2], the system named is Mus musculus. Briefly: Compound was treated in vivo for percent increase in life span of treated animals (optimal dose 5.3 mg/kg, ip) compared with P338/W bearing control animals. In kind it is functional, organism-based. Set-up: dose 5.3 mg/kg. To be noted: at 5.3 mg/kg.
Assay [3] relates to Mus musculus. Briefly: Compound was treated in vivo for percent increase in life span of treated animals (optimal dose 30 mg/kg, ip) compared with […]/W bearing control animals. The format is functional.
The nature of assay [4]: In Vitro evaluation for the growth inhibition of Subline (P388/AMSA) Leukemia cell lines. The format is functional, cell-based, Mus musculus. In outline: (§1)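 Cells were continuously exposed to drug for 72 h in 96-well cultures. IC50 is the drug concentration (μM) inhibiting cell growth by 50%. Determinations were run in triplicate.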
In assay [5] the test system is P388. Description: In Vitro evaluation for the growth inhibition of Wildtype P388 Leukemia cell lines. In kind it is functional, cell-based. Particulars: Mus musculus. The method, boiled down:
as §1

Assay [6] can be described thus: In Vitro evaluation for the growth inhibition of Subline (P388/CP) Leukemia cell lines. The format is functional, cell-based, Mus musculus. In outline: as §1
The test system of assay [7] is Mus musculus. Description: Compound was treated in vivo for percent increase in life span of treated animals (optimal dose 45 mg/kg, ip) compared with […]/W bearing control animals. The format is functional.
The subject of assay [8] is Mus musculus. Briefly: Compound was treated in vivo for percent increase in life span of treated animals (optimal dose 13.3 mg/kg) compared with […]/CP bering control animals. The format is functional, organism-based. Set-up: dose 13.3 mg/kg. To be noted: at 13.3 mg/kg.
Assay [9] relates to Mus musculus. Briefly: Compound was treated in vivo for percent increase in life span of treated animals (optimal dose 13.3 mg/kg, ip) compared with […]/W bearing control animals. In kind it is functional, organism-based. More on the design: dose 13.3 mg/kg. Particulars: at 13.3 mg/kg.
Assay [10] deals with Mus musculus. Briefly: Compound was treated in vivo for percent increase in life span of treated animals (optimal dose 65 mg/kg, ip) compared with P338/W bearing control animals. The format is functional.
The subject of assay [11] is Mus musculus. Briefly: Compound was treated in vivo for percent increase in life span of treated animals (optimal dose 20 mg/kg, ip) compared with […]/W bearing control animals. In kind it is functional.
The subject of assay [12] is Mus musculus. Description: Compound was treated in vivo for percent increase in life span of treated animals (optimal dose 100 mg/kg, ip) compared with […]/W bearing control animals. The format is functional.

In the case of CISPLATIN [listing 1 of 2 here], the Increase in life-span in [1] was under 20%; in assay [2] it was 120%.
Usually IC50 stands for the concentration that inhibits the measured activity by half. `Cl.NCCNCCCNC(=O)c1cccc2cc3ccccc3nc12` registered an Increase in life-span in assay [3] of 64%. Moreover, the figures for the IC50 in assay [4] (Mus musculus), in assay [5] and in [6] (Mus musculus) were 1.6 µM, 0.74 µM and 0.59 µM, respectively.
`Cl.NCCNCCCNC(=O)c1cccc2c(N)c3ccccc3nc12`: the IC50 in [4] (Mus musculus) turned out to be 0.87 µM; in [5], 3.1 µM; in assay [6] (Mus musculus), 2.6 µM. Besides, the Increase in life-span in assay [7] turned out to be 45%.
For “DICHLORO(ETHYLENEDIAMINE) PLATINUM (II) [listing 1 of 2 here]”, the Increase in life-span in assay [8] is under 20%; in [9], 70%.
Regarding `Cl.NCCNCCCCCCNC(=O)c1cccc2c(N)c3ccccc3nc12`, in [10], the Increase in life-span is listed as under 20%. Also, the IC50 in assay [5] was determined as 5.2 µM; in assay [6] (Mus musculus), 2.3 µM.
On to “DICHLORO(ETHYLENEDIAMINE) PLATINUM (II) [listing 2 of 2 here]”, for which 1.03 µM corresponded to half-maximal inhibition in assay [6] (IC50).
Consider `Cl.NCCNCCCCCCNC(=O)c1cccc2cc3ccccc3nc12`, for which the IC50 in [4] (Mus musculus) amounted to 1.1 µM; in assay [5] it was 0.51 µM; in assay [6] (Mus musculus) it was 0.35 µM. In addition, the Increase in life-span in assay [11] turned out to be 23%.
For `Cl.NCCNCCCNC(=O)c1ccc2nc3ccccc3cc2c1`, the IC50 in assay [5] came out at 3.8 µM; in assay [6] (Mus musculus), 4.9 µM. The compound also returned an Increase in life-span in assay [12] of under 20%.
Taken in the same sequence, the figures for `Cl.NCCNCCCCCCNC(=O)c1ccc2nc3ccccc3cc2c1` were 3.6 µM, 3.8 µM and under 20%.
On to CISPLATIN [listing 2 of 2 here], for which the IC50 in [4] was 5.5 µM; in [6], 5.3 µM.
